This is an account of results in ChEMBL document CHEMBL5653631, “A Potent and Selective ULK1 Inhibitor Suppresses Autophagy and Sensitizes Cancer Cells to Nutrient Stress” (iScience, 2018).

Test [1] has as its target Myosin light chain kinase 2, skeletal/cardiac muscle (Homo sapiens) (UniProt Q9H1R3). Kind of test: Inhibition of human recombinant skMLCK at 40 nM related to control ULK1.
Test [2] has as its target Glycogen synthase kinase-3 alpha (Homo sapiens) (UniProt P49840). Description: Inhibition of human recombinant GSK3A at 40 nM in presence of ATP by radiometric assay relative to control.
The target of test [3] is Interferon-induced, double-stranded RNA-activated protein kinase (Homo sapiens) (UniProt P19525). Kind of test: Inhibition of human recombinant PKR at 40 nM related to control ULK1.
Test [4] has as its target T1, Tyrosine-protein kinase TXK (Homo sapiens) (UniProt P42681).
T1 sequence (whole entry): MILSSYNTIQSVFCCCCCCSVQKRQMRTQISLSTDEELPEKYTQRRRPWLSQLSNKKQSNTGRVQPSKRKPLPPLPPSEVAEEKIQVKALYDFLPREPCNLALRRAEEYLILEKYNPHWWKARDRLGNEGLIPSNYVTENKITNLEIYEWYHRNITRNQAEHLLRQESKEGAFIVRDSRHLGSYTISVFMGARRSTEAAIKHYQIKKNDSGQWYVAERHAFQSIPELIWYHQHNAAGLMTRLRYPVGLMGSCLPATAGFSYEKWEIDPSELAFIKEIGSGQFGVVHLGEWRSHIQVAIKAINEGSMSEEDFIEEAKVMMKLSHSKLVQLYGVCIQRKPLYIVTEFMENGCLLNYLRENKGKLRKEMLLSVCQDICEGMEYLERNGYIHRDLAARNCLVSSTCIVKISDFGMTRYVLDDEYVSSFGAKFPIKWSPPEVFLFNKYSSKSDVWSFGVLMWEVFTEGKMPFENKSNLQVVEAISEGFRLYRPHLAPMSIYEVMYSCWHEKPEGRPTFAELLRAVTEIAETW
Kind of test: Inhibition of human recombinant TXK at 40 nM related to control ULK1.

Test [5] concerns the target Ribosomal protein S6 kinase alpha-2 (Homo sapiens) (UniProt Q15349). Description: Inhibition of human recombinant RSK3 at 40 nM related to control ULK1.
Test [6] addresses DNA-PK/Ku70/Ku85 (Homo sapiens) (UniProt P78527+P12956+P13010). Kind of test: Inhibition of human recombinant DNAPK at 40 nM in presence of ATP by radiometric assay relative to control. The format is protein-complex assay.
The target of test [7] is Mast/stem cell growth factor receptor Kit (Homo sapiens) (UniProt P10721). Description: Inhibition of human recombinant KIT at 500 nM related to control ULK1.
Test [8] concerns the target Serine/threonine-protein kinase 38-like (Homo sapiens) (UniProt Q9Y2H1). Description: Inhibition of human recombinant NDR2 at 500 nM in presence of ATP by radiometric assay relative to control.
For test [9], the target named is Serine/threonine-protein kinase MAK (Homo sapiens) (UniProt P20794). Kind of test: Inhibition of human recombinant MAK at 500 nM related to control ULK1.
Serine/threonine-protein kinase MAK (Homo sapiens), sequence (P20794 whole entry, looked up): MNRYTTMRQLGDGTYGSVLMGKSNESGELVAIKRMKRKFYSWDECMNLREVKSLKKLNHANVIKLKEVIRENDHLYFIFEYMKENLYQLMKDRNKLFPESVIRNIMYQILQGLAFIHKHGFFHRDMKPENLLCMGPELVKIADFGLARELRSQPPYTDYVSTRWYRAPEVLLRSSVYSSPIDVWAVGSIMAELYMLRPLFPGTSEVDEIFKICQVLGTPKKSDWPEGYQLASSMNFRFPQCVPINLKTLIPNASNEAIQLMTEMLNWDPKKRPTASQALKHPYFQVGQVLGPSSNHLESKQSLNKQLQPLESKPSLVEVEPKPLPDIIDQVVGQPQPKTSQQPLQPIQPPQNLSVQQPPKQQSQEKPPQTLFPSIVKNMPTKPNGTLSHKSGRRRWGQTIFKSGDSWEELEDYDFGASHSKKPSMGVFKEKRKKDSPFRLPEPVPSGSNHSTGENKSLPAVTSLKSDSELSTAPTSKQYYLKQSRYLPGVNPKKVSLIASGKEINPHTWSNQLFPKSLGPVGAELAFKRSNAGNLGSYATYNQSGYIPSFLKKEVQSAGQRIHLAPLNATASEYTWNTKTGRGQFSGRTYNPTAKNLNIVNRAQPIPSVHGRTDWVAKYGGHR
Test [10] addresses Serine/threonine-protein kinase SIK3 (Homo sapiens) (UniProt Q9Y2K2). Description: Inhibition of human recombinant QSK at 500 nM related to control ULK1.
For test [11], the target named is Homeodomain-interacting protein kinase 2 (Homo sapiens) (UniProt Q9H2X6). Description: Inhibition of human recombinant HIPK2 at 15 nM in presence of ATP by radiometric assay relative to control.
Homeodomain-interacting protein kinase 2 (Homo sapiens), sequence (Q9H2X6 whole entry, looked up): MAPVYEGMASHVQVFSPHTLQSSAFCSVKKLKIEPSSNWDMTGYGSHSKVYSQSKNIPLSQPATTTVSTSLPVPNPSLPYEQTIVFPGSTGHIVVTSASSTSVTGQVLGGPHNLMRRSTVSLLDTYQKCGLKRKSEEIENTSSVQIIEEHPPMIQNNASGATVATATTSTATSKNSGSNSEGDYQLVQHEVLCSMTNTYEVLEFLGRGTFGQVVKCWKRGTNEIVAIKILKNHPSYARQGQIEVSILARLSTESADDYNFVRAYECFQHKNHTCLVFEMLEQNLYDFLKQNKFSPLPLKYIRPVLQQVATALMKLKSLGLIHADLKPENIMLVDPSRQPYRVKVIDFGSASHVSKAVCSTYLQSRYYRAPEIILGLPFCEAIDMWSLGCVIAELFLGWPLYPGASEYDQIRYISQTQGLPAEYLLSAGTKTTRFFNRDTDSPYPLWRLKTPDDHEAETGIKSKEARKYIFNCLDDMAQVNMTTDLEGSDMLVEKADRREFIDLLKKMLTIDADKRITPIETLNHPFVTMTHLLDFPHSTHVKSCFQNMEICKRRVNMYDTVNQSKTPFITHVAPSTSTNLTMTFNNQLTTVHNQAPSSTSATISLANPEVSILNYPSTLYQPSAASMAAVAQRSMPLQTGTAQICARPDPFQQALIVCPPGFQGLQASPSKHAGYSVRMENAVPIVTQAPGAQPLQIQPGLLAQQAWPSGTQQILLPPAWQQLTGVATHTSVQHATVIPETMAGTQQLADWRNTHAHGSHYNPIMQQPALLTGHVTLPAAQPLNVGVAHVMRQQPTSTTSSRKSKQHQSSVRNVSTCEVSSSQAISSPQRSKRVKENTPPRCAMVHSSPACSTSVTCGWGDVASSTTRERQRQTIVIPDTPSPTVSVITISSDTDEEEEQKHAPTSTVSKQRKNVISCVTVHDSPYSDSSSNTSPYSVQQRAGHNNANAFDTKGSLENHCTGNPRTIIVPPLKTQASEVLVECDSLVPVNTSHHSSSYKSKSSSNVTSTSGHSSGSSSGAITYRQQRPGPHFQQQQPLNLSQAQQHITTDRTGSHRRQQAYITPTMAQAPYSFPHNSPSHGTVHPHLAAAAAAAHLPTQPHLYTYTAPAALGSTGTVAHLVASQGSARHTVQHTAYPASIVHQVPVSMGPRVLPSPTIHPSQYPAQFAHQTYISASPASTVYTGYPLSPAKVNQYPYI
Test [12] concerns the target Fibroblast growth factor receptor 3 (Homo sapiens) (UniProt P22607). Description: Inhibition of human recombinant FGFR3 at 15 nM related to control ULK1.
Test [13] addresses Protein kinase C theta type (Homo sapiens) (UniProt Q04759). Kind of test: Inhibition of human recombinant PKCt at 15 nM in presence of ATP by radiometric assay relative to control.
Test [14] concerns the target T2, Aurora kinase A (Homo sapiens) (UniProt O14965).
T2 sequence (whole entry): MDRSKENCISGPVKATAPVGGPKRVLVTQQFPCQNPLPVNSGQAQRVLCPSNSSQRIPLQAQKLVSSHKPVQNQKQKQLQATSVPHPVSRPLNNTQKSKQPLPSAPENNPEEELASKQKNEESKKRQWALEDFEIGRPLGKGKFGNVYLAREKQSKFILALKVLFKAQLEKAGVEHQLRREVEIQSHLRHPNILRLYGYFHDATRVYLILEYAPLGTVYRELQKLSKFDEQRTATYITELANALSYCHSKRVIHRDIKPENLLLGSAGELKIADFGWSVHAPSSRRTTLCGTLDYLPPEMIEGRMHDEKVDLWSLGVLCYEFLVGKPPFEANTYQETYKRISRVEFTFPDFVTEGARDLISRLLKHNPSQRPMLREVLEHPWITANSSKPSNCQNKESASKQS
Description: Inhibition of human recombinant AurA at 15 nM related to control ULK1. The essentials: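 Panel of 327 recombinant human kinases, each assayed in vitro by radiometric activity assay in duplicate at a single inhibitor concentration per compound, chosen with reference to its ULK1 inhibition. Activity remaining was expressed as percent of vehicle control, and percent inhibition was calculated as 100 minus percent activity remaining.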

Test [15] concerns the target T3, Serine/threonine-protein kinase ULK3 (Homo sapiens) (UniProt Q6PHR2).
T3 sequence (whole entry): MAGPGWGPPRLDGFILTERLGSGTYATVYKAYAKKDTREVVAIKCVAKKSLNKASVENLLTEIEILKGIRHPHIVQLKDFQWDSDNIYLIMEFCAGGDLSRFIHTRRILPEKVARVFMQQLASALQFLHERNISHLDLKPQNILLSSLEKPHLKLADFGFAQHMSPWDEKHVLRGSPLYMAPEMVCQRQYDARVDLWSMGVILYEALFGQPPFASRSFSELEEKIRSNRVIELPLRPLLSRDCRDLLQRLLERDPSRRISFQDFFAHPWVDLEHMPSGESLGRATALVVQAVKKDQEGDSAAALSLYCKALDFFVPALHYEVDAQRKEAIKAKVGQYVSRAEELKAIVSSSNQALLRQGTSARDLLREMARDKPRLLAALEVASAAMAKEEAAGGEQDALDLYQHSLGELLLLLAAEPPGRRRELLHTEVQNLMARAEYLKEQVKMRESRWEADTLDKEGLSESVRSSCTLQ
Description: Inhibition of human recombinant ULK3 at 15 nM in presence of ATP by radiometric assay relative to control.

Test [16] concerns the target STE20-like serine/threonine-protein kinase (Homo sapiens) (UniProt Q9H2G2). Description: Inhibition of human recombinant SLK at 15 nM in presence of ATP by radiometric assay relative to control.
Test [17] has as its target Casein kinase I isoform gamma-2 (Homo sapiens) (UniProt P78368). Kind of test: Inhibition of human recombinant CK1g2 at 15 nM related to control ULK1.
Test [18] deals with Vascular endothelial growth factor receptor 2 (Homo sapiens) (UniProt P35968). Kind of test: Inhibition of human recombinant KDR at 15 nM related to control ULK1.

Broadly, the inhibition is how much of the control response was suppressed.

Fibroblast growth factor receptor 3 (Homo sapiens), sequence (P22607 23-806 limits assumed): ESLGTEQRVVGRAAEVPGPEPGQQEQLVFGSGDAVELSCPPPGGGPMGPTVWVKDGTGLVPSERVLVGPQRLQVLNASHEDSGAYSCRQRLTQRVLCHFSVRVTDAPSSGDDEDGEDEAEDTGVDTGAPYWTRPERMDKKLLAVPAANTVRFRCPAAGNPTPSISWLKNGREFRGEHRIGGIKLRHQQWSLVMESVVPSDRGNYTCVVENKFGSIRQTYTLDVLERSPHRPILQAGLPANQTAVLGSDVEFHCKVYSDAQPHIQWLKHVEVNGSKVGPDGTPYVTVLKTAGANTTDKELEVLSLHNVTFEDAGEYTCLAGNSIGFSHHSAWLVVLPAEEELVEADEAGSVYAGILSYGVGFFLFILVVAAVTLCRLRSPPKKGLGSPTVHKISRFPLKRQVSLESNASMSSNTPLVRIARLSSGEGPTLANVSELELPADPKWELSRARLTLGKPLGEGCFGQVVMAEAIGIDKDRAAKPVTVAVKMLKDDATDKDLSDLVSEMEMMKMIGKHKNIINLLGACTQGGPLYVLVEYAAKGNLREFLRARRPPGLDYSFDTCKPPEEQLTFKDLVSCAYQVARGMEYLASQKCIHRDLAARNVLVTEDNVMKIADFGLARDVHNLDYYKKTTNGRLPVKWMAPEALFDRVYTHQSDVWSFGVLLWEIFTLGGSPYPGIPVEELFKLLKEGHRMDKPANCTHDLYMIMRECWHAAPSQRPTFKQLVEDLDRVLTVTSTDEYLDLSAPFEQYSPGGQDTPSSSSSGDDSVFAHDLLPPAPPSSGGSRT
Ribosomal protein S6 kinase alpha-2 (Homo sapiens), sequence (Q15349 whole entry): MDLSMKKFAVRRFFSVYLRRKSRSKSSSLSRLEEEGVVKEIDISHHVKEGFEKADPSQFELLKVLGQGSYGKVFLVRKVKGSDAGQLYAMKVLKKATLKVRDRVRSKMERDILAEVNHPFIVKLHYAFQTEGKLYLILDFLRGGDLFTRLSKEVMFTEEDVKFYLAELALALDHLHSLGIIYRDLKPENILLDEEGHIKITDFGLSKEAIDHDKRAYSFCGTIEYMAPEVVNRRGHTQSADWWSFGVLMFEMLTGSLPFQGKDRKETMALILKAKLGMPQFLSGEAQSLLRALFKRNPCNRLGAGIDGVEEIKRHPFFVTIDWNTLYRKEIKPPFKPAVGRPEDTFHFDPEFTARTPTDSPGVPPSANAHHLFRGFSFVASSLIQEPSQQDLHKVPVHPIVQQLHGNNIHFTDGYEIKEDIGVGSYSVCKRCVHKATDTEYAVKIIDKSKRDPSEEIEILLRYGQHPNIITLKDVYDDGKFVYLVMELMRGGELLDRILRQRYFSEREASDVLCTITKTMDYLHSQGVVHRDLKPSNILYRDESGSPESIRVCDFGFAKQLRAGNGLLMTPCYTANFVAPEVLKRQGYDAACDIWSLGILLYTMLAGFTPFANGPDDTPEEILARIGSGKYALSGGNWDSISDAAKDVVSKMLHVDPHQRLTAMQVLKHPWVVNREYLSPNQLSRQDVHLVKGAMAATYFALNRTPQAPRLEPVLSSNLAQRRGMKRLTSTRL
Glycogen synthase kinase-3 alpha (Homo sapiens), sequence (P49840 2-483 limits assumed): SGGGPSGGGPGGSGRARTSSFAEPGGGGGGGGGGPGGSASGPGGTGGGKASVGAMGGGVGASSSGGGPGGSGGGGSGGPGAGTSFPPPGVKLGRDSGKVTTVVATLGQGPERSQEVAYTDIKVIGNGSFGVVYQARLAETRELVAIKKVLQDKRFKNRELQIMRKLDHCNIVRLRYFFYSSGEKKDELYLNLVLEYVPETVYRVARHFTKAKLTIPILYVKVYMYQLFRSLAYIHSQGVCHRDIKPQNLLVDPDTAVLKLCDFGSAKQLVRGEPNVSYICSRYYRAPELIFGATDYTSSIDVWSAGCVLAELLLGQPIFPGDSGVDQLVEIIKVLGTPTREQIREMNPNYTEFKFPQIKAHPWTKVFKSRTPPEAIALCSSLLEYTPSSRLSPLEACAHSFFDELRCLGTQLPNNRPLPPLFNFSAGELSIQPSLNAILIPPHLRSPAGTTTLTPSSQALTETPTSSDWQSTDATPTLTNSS
Myosin light chain kinase 2, skeletal/cardiac muscle (Homo sapiens), sequence (Q9H1R3 whole entry): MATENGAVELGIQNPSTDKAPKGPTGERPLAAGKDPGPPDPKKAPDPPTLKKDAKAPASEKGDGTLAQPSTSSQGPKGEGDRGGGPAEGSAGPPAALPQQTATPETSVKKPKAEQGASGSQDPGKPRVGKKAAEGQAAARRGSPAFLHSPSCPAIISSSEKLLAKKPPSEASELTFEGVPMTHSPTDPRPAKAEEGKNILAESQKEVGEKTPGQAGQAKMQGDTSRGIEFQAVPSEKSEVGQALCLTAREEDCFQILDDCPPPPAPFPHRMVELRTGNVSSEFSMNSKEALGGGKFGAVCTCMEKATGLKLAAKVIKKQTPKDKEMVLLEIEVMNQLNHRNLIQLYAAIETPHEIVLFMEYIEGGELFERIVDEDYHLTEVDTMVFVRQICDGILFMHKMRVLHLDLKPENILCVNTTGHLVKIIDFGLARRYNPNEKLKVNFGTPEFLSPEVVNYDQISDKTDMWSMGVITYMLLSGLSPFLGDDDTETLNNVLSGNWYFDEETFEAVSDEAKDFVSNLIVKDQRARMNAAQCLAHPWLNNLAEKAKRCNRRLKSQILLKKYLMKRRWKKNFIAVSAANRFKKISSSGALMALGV
Serine/threonine-protein kinase 38-like (Homo sapiens), sequence (Q9Y2H1 2-464 limits assumed): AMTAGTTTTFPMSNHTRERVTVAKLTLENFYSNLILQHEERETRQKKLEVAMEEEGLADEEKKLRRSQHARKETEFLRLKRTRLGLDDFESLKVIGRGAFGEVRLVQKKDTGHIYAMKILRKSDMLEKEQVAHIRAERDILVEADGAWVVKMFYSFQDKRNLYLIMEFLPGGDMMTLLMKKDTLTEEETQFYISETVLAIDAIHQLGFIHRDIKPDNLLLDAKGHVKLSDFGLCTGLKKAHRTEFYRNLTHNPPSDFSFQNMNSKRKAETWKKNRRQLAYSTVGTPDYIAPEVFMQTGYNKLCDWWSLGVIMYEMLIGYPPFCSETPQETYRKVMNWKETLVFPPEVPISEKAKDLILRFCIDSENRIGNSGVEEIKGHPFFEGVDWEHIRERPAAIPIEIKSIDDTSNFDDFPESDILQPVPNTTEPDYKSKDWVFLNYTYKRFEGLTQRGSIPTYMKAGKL

For `O=C(N[C@@H](C1CC1)C(F)(F)F)c1cc(-c2cnn3cc(-c4ccc(F)cc4)cnc23)cs1`, the fold change (FC) in [1] is 0; in [3], 0; in [4], 0.18; in test [5], 0. Further, the inhibition in [2] was 0%; in test [6] it was 9%.
Take `CNC(=O)c1ccccc1Oc1nc(Nc2cc(OC)c(OC)c(OC)c2)ncc1Br`: the fold change (FC) in test [7] is 0.01; in test [9], 0.49; in [10], 0.11. Moreover, the inhibition in test [8] was 15%.
Take `CC(C)[C@H](NC(=O)c1cc(-c2cnn3cc(-c4ccc(OCCN5CCCCC5)cc4)cnc23)cs1)C(F)(F)F`: the inhibition is 3% in test [11], 0% in [13], 40% in test [15] and 22% in test [16]. Further, the fold change (FC) in [12] was 0; in test [14] it was 0.15; in test [17], 0; in [18], 0.23.
